Test results published in ChEMBL document CHEMBL1129978, “Effect of structural modification of enol-carboxamide-type nonsteroidal antiinflammatory drugs on COX-2/COX-1 selectivity” (J Med Chem, 1997).

Columns and labels:
[1] = target: T1, Prostaglandin G/H synthase 1 (Homo sapiens, UniProt P23219); assay: Inhibition of human Prostaglandin G/H synthase 1 at 1 ug/mL expressed as mean percent inhibition of control PGE-2 production
Procedure, shortened: (§1)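 Human COX-1 and COX-2 genes expressed in a baculovirus system; microsomes prepared from High Five insect cells and used as the enzyme source. Activity read as PGE2 production. Each dose run in duplicate wells within each experiment, and values given as mean percent inhibition of control PGE2.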

[2] = target: T1, Prostaglandin G/H synthase 1; assay: Inhibition of human Prostaglandin G/H synthase 1 at 0.1 ug/mL expressed as mean percent inhibition of control PGE-2 production; procedure, shortened: as §1
[3] = target: T1, Prostaglandin G/H synthase 1; assay: Inhibition of human Prostaglandin G/H synthase 1 at 10 ug/mL expressed as mean percent inhibition of control PGE-2 production; procedure, shortened: as §1
[4] = target: T1, Prostaglandin G/H synthase 1; assay: Concentration of drug that causes a 50% decrease in the maximal inhibition of Prostaglandin G/H synthase 1 activity as measured by PGE2 production('+' indicates 90-110% inhibition); procedure, shortened: as §1
[5] = target: T2, Prostaglandin G/H synthase 2 (Homo sapiens, UniProt P35354); assay: Concentration of drug that causes a 50% decrease in the maximal inhibition of Prostaglandin G/H synthase 2 activity as measured by PGE2 production('+' indicates 90-110% inhibition)
T2 sequence (P35354 whole entry): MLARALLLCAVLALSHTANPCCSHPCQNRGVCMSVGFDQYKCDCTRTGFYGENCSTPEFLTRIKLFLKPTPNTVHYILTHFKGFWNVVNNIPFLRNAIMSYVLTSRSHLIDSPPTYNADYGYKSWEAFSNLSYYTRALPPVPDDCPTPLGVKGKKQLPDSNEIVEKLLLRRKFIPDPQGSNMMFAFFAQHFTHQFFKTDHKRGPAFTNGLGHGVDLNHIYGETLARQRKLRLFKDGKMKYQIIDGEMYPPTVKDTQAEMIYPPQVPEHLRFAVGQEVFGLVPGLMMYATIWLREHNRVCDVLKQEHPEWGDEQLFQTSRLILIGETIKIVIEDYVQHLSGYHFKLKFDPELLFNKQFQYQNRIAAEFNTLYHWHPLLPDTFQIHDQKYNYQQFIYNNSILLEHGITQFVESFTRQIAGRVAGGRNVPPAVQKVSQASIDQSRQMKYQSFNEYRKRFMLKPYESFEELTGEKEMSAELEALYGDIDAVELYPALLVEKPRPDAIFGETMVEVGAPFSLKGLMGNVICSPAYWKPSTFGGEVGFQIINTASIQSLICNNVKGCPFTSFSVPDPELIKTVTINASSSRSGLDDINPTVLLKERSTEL

T1 sequence (P23219 whole entry): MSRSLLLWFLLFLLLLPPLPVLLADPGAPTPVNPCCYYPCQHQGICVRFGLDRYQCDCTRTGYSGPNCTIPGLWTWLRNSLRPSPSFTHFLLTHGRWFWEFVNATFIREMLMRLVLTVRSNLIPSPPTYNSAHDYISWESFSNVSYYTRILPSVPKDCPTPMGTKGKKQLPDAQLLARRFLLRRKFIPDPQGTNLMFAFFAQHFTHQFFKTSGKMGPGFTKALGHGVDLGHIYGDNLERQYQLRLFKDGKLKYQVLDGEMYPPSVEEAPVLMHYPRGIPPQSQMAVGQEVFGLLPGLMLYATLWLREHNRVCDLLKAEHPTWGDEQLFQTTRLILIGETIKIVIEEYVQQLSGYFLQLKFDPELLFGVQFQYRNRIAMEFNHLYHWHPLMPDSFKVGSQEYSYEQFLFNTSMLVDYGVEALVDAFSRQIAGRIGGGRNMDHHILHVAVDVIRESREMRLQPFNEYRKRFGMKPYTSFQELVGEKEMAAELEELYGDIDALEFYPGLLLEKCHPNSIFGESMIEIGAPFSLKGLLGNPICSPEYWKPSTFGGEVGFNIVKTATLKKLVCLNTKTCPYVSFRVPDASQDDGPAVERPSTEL

| SMILES | inhibition [1] [%] | inhibition [2] [%] | inhibition [3] [%] | IC50 [4] [nM] | IC50 [5] [nM] |
| --- | --- | --- | --- | --- | --- |
| CCN1C(O)=C(C(=O)Nc2ccc(Cl)cc2Cl)c2cc(Cl)ccc2S1(=O)=O | 85 | 36 | 99 |  |  |
| COc1ccc2c(c1)S(=O)(=O)N(C)C(C(=O)Nc1ccccc1)=C2O | 15 | -8 | 3 |  |  |
| CCN1C(C(=O)Nc2ncc(C)s2)=C(O)c2ccccc2S1(=O)=O | -6 | -2 | 27 |  |  |
| COc1ccc2c(c1)S(=O)(=O)N(C)C(C(=O)Nc1ncc(C)s1)=C2O | 16 | 6 | 50 |  |  |
| CCn1c2c(c3ccccc31)S(=O)(=O)N(C)C(C(=O)Nc1ccccn1)=C2O | -1 | -4 | 25 |  |  |
| O=C(Nc1cccc(Cl)c1)C1=C(O)c2cc(Cl)ccc2S(=O)(=O)C1 | 64 | -10 | 94 |  |  |
| CCCc1csc(NC(=O)C2=C(O)c3ccccc3S(=O)(=O)N2C)n1 | 1 | -3 | 44 |  |  |
| Cc1nnc(NC(=O)C2=C(O)c3ccccc3S(=O)(=O)N2C)s1 | 18 | 0 | 2 |  |  |
| CC1(C)Sc2ccccc2C(O)=C1C(=O)Nc1cccc(Cl)c1 | 20 | 3 | 29 |  |  |
| CN1C(O)=C(C(=O)Nc2ccccc2Cl)c2cc(Cl)ccc2S1(=O)=O | 100 | 94 | 100 | 41 | 8 |
| Cc1cc2c(s1)C(C(=O)Nc1ccc(Cl)cc1)=C(O)N(C)S2(=O)=O | 80 | 40 | 98 |  |  |
| Cc1cc(NC(=O)C2=C(O)c3ccccc3S(=O)(=O)N2C)no1 | 7 | -2 | 10 |  |  |
| CN1C(O)=C(C(=O)Nc2ccc(Cl)cc2)c2cc3ccccc3cc2S1(=O)=O | 100 | 57 | 100 |  |  |
| COc1ccc2c(c1)S(=O)(=O)N(C)C(C(=O)Nc1ccccn1)=C2O | 9 | -2 | 44 |  |  |
| CC1Sc2ccc(Cl)cc2C(O)=C1C(=O)Nc1ccccn1 (stereo not drawn) | 25 | 14 | 30 |  |  |
| O=C(Nc1ccc(Cl)cc1Cl)C1=C(O)N(Cc2ccccc2)S(=O)(=O)c2ccc(Cl)cc21 | 54 | 4 | 100 |  |  |
| CN1C(C(=O)Nc2nccs2)=C(O)c2sc3cc(Cl)ccc3c2S1(=O)=O | 100 | 99 | 100 |  |  |
| Cc1ccc2c(c1)C(O)=C(C(=O)Nc1ccccc1)N(C)S2(=O)=O | -8 | -1 | -1 |  |  |
| CN1C(O)=C(C(=O)Nc2nccs2)c2cc(Cl)ccc2S1(=O)=O | 76 | 18 | 98 |  |  |

| SMILES | inhibition [1] [%] | inhibition [2] [%] | inhibition [3] [%] | IC50 [4] [nM] | IC50 [5] [nM] |
| --- | --- | --- | --- | --- | --- |
| O=C(Nc1ccccn1)C1=C(O)c2ccccc2SC1 | 34 | -1 | 83 |  |  |
| CN1C(C(=O)Nc2ccccn2)=C(O)c2ccc3ccccc3c2S1(=O)=O | 78 | 29 | 100 |  |  |
| CN1C(O)=C(C(=O)Nc2ccccn2)c2ccccc2S1(=O)=O | 17 | 10 | 53 |  |  |
| Cc1ccc2c(c1)S(=O)(=O)N(C)C(C(=O)Nc1ncc(C)s1)=C2O | 31 | 8 | 69 |  |  |
| CN1C(O)=C(C(=O)Nc2ccccc2Cl)c2cc(F)ccc2S1(=O)=O | 96 | 32 | 100 |  |  |
| CN1C(C(=O)Nc2ncc(-c3ccccc3)s2)=C(O)c2ccccc2S1(=O)=O | 55 | 6 | 97 |  |  |
| Cc1coc(NC(=O)C2=C(O)c3ccccc3S(=O)(=O)N2C)n1 | 5 | 5 | -7 |  |  |
| CN1C(C(=O)Nc2nccs2)=C(O)c2c(c3ccccc3n2C)S1(=O)=O | 44 | -2 | 97 |  |  |
| Cc1ccc2c(c1)/C(=C(\O)Nc1ccccc1)C(=O)N(C)C2=O | 72 | 40 | 90 |  |  |
| Cc1cc2c(s1)S(=O)(=O)N(C)C(C(=O)Nc1ccccc1F)=C2O | 96 | 78 | 100 |  |  |
| CN1C(C(=O)Nc2nc(C(F)(F)F)cs2)=C(O)c2ccccc2S1(=O)=O | 19 | 8 | 72 |  |  |
| COc1ccc2c(c1)C(O)=C(C(=O)Nc1ccc(Cl)cc1)N(C)S2(=O)=O | 13 | 9 | 14 |  |  |
| Cc1cnc(NC(=O)C2=C(O)c3cc(Cl)ccc3SC2C)s1 (stereo not drawn) | 20 | 12 | 30 |  |  |
| Cc1cnc(NC(=O)C2=C(O)c3cc(Cl)ccc3S(=O)(=O)N2C)s1 | 26 | 11 | 62 |  |  |
| Cc1ccc2c(c1)/C(=C(\O)Nc1ncc(C)s1)C(=O)N(C)C2=O | 52 | 30 | 51 |  |  |
| Cc1cnc(NC(=O)C2=C(O)N(C)S(=O)(=O)c3ccc(Cl)cc32)s1 | 44 | 23 | 95 |  |  |
| CC1Sc2ccc(Cl)cc2C(O)=C1C(=O)Nc1cccc(Cl)c1 (stereo not drawn) | 10 | 15 | 12 |  |  |
| CN1C(=O)/C(=C(/O)Nc2ccccc2)c2cc(Cl)ccc2C1=O | 42 | 13 | 78 |  |  |
| CN1C(O)=C(C(=O)Nc2ccccn2)c2ccc(Cl)cc2S1(=O)=O | 41 | 7 | 45 |  |  |

| SMILES | inhibition [1] [%] | inhibition [2] [%] | inhibition [3] [%] | IC50 [4] [nM] | IC50 [5] [nM] |
| --- | --- | --- | --- | --- | --- |
| Cc1cnc(NC(=O)C2=C(O)c3c(c4ccccc4n3C)S(=O)(=O)N2C)s1 | 32 | 1 | 97 |  |  |
| CN1C(c2nc3ccccc3[nH]2)=C(O)c2ccccc2S1(=O)=O | 4 | -4 | 16 |  |  |
| CN1C(C(=O)Nc2ccccc2)=C(O)c2c(c3ccccc3n2C)S1(=O)=O | 31 | 9 | 93 |  |  |
| Cc1cnc(N/C(O)=C2\C(=O)N(C)C(=O)c3ccc(Cl)cc32)s1 | 35 | 5 | 76 |  |  |
| Cc1ccc2c(c1)/C(=C(\O)Nc1ccc(Cl)cc1Cl)C(=O)N(C)C2=O | 100 | 79 | 100 |  |  |
| Cc1cnc(NC(=O)C2=C(O)c3ccc(Cl)cc3S(=O)(=O)N2C)s1 | 36 | -9 | 85 |  |  |
| CN1C(O)=C(C(=O)Nc2ccc(Cl)cc2Cl)c2c(ccc(Cl)c2Cl)S1(=O)=O | 55 | 19 | 98 |  |  |
| Cn1c(C(=O)Nc2nccs2)c(O)c2ccccc2c1=O | 11 | 2 | 37 |  |  |
| CN1C(O)=C(C(=O)Nc2ccccc2Cl)c2cc(Cl)c(Cl)cc2S1(=O)=O | 97 | 28 | 100 |  |  |
| Cc1cnc(NC(=O)C2=C(O)c3ccccc3SC2)s1 | 29 | 16 | 35 |  |  |
| CN1C(C(=O)Nc2ccccn2)=C(O)c2cc(F)ccc2S1(=O)=O | 11 | 0 | 27 |  |  |
| CN1C(C(=O)Nc2ccccn2)=C(O)c2cc(Cl)ccc2S1(=O)=O | 14 | 3 | 43 |  |  |
| CCn1c2c(c3ccccc31)S(=O)(=O)N(C)C(C(=O)Nc1ccccc1)=C2O | 0 | -9 | 5 |  |  |
| CN1C(O)=C(C(=O)Nc2ccc(Br)cc2)c2ccc(Cl)cc2S1(=O)=O | 89 | 27 | 100 |  |  |
| Cc1cnc(NC(=O)C2=C(O)c3cc(Cl)ccc3SC2)s1 | 21 | 11 | 18 |  |  |
| O=C(Nc1cccc(Cl)c1)C1=C(O)c2ccccc2S(=O)(=O)C1 | 41 | 6 | 84 |  |  |
| CN1C(C(=O)Nc2ccccc2)=C(O)c2cc(Cl)ccc2S1(=O)=O | 16 | 15 | 17 |  |  |
| Cc1cnc(NC(=O)C2=C(O)c3cc(C)sc3S(=O)(=O)N2C)s1 | 6 | 9 | 14 |  |  |
| CN1C(O)=C(C(=O)Nc2ccc(Br)cc2)c2ccccc2S1(=O)=O | 88 | 54 | 100 |  |  |
